MPTP inh: mitochondrial permeability transition pore inhibitors, primary screen, biochemical, isolated mouse mitochondria, absorbance | 360,000 tested, 1.4% active | inhibition, % at 10 µM | Ca2+ swelling absorbance, 30 min | AID 602449, 2012;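 active = inhibition of 50% or more, scaled per plate between neutral and stimulator controls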
MC4R ag barr: MC4R agonists recruiting beta-arrestin, primary screen, cell-based, luminescence, agonist arm of biased-ligand search; Melanocortin receptor 4 (Homo sapiens), P32245; U2OS MC4R beta-arrestin complementation; percent of melanotan II response, DMSO zero; activation, % at 8.9 µM; 360,000 tested, 0.98% active; AID 540308, 2011;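 active = activation above a per-plate cutoff, the mean activation of sample wells on that plate plus 3 SD, cut at about 8% in these data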
Target sequence (P32245 whole entry, looked up): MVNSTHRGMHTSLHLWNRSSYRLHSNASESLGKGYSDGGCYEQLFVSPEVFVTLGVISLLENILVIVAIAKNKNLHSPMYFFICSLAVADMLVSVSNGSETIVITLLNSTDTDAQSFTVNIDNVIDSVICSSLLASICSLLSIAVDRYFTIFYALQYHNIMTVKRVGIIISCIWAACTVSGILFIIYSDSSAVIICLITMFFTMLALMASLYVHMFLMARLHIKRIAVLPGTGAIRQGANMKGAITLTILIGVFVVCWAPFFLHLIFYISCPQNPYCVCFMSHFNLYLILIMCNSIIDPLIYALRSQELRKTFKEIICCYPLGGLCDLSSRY
SMARCA2 activ: SMARCA2 (BRM) function activators, primary screen, cell-based, luminescence, high throughput | 370,000 tested, 1% active | AID 652017, 2013 | MG213 cells, MMTV-luciferase reporter, dexamethasone, overnight | activation, % at 9.1 µM; in the data active = activation above about 7.8%
MC4R antagonist: MC4R antagonists of cAMP signaling, primary screen, cell-based, TR-FRET, antagonist arm of biased-ligand search; MC4R-expressing cells, MTII-stimulated cAMP, LANCE TR-FRET; inhibition, % at 6.5 µM; 360,000 tested, 0.48% active; AID 540295, 2011;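 active = inhibition above its plate's cutoff, the mean of tested wells on that plate plus 3 SD, cut at about 29% in these data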
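Assay system: U2OS-MC4R stable cell line; Also added: Melanotan II; Technique: Eu-cAMP/anti-cAMP TR-FRET, emission 671 nm; Times: 30-min compound, 1-h challenge, 1-h detection, room temperature.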
ATG4B inh: ATG4B protease inhibitors, primary screen, biochemical, fluorescence, uHTS; ATG4B cleavage of LC3-PLA2, NBD-HPC fluorescence, 1 h; inhibition, % at 8.33 µM; 340,000 tested, 0.51% active; in the data active = inhibition above about 40%
SMARCA2 act conf: SMARCA2 (BRM) function activators, confirmation, cell-based, luminescence, triplicate | shares compounds with SMARCA2 activ | MG213 cells, MMTV-luciferase with dexamethasone, overnight; MG213 cells expressing E1A, Rb sequestered; DMSO wells 0%, reference activator 100% | activation, % at 9.1 µM | 3,500 tested, 30% active | AID 652260, 2013;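 active = activation above its plate's cutoff, the mean activation of tested wells plus 3 SD, cut at about 7.9% in these data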
GAL4-VP16 Luc: GAL4-VP16 luciferase reporter activation, counter-screen for SMARCA2 (BRM) activator project, cell-based, pG5luc, luminescence, high throughput; AID 686939, 2013; HEK293 GAL4-VP16 pG5luc reporter; scaled: DMSO wells 0%, SAHA wells 100%; shares compounds with SMARCA2 activ; activation, % at 9.1 µM; 3,500 tested, 41% active;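 active = activation above the solvent-only control well mean plus 3 SD, averaged across control plates, cut at about 5.2% in these data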
Large screens that a line does not name were inactive (follow-up assays come after a bar, where shown). Shown are actives, neighbours in structure and some others; about 4.1% of the full set was active somewhere.

CCCN1CCN(CCCNC(=O)c2ccc3nc(N4CCCCC4)sc3c2)CC1	SMARCA2 activ 13 | SMARCA2 act conf 14 | GAL4-VP16 Luc 13
COC(=O)c1cc2c(c3c4cc(OC)ccc4n(S(=O)(=O)c4ccc(F)cc4)c13)C(=O)N(Cc1ccccc1)C2	none (no result: MPTP inh, MC4R ag barr, MC4R antagonist, ATG4B inh)
O=c1cc(-c2ccccc2F)oc2ccccc12	SMARCA2 activ 13 | SMARCA2 act conf inactive | GAL4-VP16 Luc 7.7
Nc1[nH]c(C(=O)c2ccccc2)c(-c2ccccc2Br)c1C(=O)c1cccs1	none (no result: MPTP inh, MC4R ag barr, MC4R antagonist, ATG4B inh)
COc1ccc(CNc2nc3ccccc3n2C)c(O)c1	SMARCA2 activ 8.1 | SMARCA2 act conf 9.3 | GAL4-VP16 Luc 7.3
Cc1sc2nc(CN3CCCC3)nc(N3CCN(C(=O)c4ccco4)CC3)c2c1C	none
COc1cc(C=NN=c2sc3ccccc3n2C)ccc1OCCO	SMARCA2 activ 11 (no result: MPTP inh, MC4R ag barr, MC4R antagonist, ATG4B inh) | SMARCA2 act conf 10 | GAL4-VP16 Luc 12
Cc1nc2ccc(-c3nc4ccccc4o3)cc2[nH]1	SMARCA2 activ 9.0 | SMARCA2 act conf inactive | GAL4-VP16 Luc 13.3
Oc1c(Br)cc(Br)cc1C=Nc1ccc2c(c1)OCCO2	none
CC(C)C[C@H]1COc2cccc(F)c2S(=O)(=O)N1C	none (no result: MPTP inh, MC4R ag barr, MC4R antagonist, ATG4B inh)
C=C1C(=O)[C@]23C[C@H]1CC[C@H]2[C@]1(C)[C@@H](O)CC[C@@](C)(C(=O)O)[C@H]1C[C@@H]3O	SMARCA2 activ 21 (no result: MC4R ag barr, MC4R antagonist, ATG4B inh) | SMARCA2 act conf 37 | GAL4-VP16 Luc inactive
CC1CCN(c2nc3ccc(C(=O)NCCCN4CCCCC4C)cc3s2)CC1 (stereo unspecified)	SMARCA2 activ 8.1 (no result: ATG4B inh) | SMARCA2 act conf 15 | GAL4-VP16 Luc 15
CCc1nnc(NS(=O)(=O)c2ccc(N3C(=O)c4ccccc4C3=O)cc2)s1	SMARCA2 activ 10.6 | SMARCA2 act conf inactive | GAL4-VP16 Luc inactive
COC(=O)[C@]12C[C@H](CC(=O)N3CCCC3)C(=O)N(Cc3ccc(Cl)cc3Cl)C1=C[C@H](COCc1ccccc1)O[C@@H]2C	none (no result: MPTP inh, MC4R ag barr, MC4R antagonist, ATG4B inh)
COc1ccc(C(=O)C2(C(=O)NCc3ccccc3)CC(c3ccccn3)=NO2)cc1 (stereo unspecified)	none (no result: MPTP inh, MC4R ag barr, MC4R antagonist, ATG4B inh)
C#CCOCCOCCOCCNc1nc(N2CCN(C(=O)CCCCCCCCCCNC(=O)[C@H](CCCCN)n3cc(CCO)nn3)CC2)nc(N2CCN(C(=O)CCCCCCCCCCNC(=O)[C@H](CCCCN)n3cc(CCO)nn3)CC2)n1	none (no result: SMARCA2 activ)
Nc1ccc(/C=C/C(=O)c2ccco2)cc1	none
CCOC(=O)c1c(NC(=O)c2ccccc2Cl)sc2c1CCc1ccccc1-2	none
COc1ccc(OC)c(S(=O)(=O)n2c(CN3CCOCC3)nc3ccccc32)c1	none (no result: MPTP inh, MC4R ag barr, MC4R antagonist, ATG4B inh)
COC(=O)C[C@H]1CC[C@@H](NC(=O)Nc2c(C)noc2C)[C@@H](CO)O1	none (no result: MC4R ag barr, MC4R antagonist, ATG4B inh)
Cc1nnc(NC(=O)c2cc(S(=O)(=O)N(C)C)ccc2N2CCCC2)s1	SMARCA2 activ 9.1 | SMARCA2 act conf inactive | GAL4-VP16 Luc inactive
CN1C(=O)C(C)(C)c2cc(S(=O)(=O)N3CCCC(C(=O)NCc4ccccc4Cl)C3)ccc21 (stereo unspecified)	SMARCA2 activ 10.3 | SMARCA2 act conf inactive | GAL4-VP16 Luc inactive
COC(=O)Cn1c(CN2CCOCC2)nc2c1c(=O)n(C)c(=O)n2C	SMARCA2 activ 8.3 | SMARCA2 act conf inactive | GAL4-VP16 Luc inactive
COc1ccc(C2=Nn3c(nnc3-c3cccnc3)SC2)cc1	SMARCA2 activ 9.7 | SMARCA2 act conf inactive | GAL4-VP16 Luc inactive
CCc1ccc(/C=C2\Oc3ccc(C(=O)OC)cc3C2=O)cc1	SMARCA2 activ 10 | SMARCA2 act conf inactive | GAL4-VP16 Luc 6.5
CC(C)c1ccc(OCCCN2CCC(C(O)(c3ccccc3)c3ccccc3)CC2)cc1	none (no result: MPTP inh, MC4R ag barr, MC4R antagonist, ATG4B inh)
COc1ccc(N2CCN(CC(=O)c3ccccc3)CC2)cc1	none
COCCNC(=O)/C(C#N)=C/c1c(N2CCN(c3ccc(OC)cc3)CC2)nc2c(C)cccn2c1=O	none
COC(=O)[C@]12C[C@H](CC(=O)NCCC(C)C)C(=O)N(CCC3=CCCCC3)C1=C[C@H](C(C)C)O[C@@H]2C1CC1	none (no result: MPTP inh, MC4R ag barr, MC4R antagonist, ATG4B inh)
